Experimental data taken from ChEMBL document CHEMBL1150393, “Evaluation of radiolabeled (hetero)aromatic analogues of N-(2-diethylaminoethyl)-4-iodobenzamide for imaging and targeted radionuclide therapy of melanoma” (J Med Chem, 2008).

Legend:
[1] = Partition coefficient, log P in phosphate buffer solution at pH 7.4; format: physicochemical
Outline: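 Shake-flask partition: 50 µM [¹²⁵I]-labelled compound in phosphate buffer pH 7.4 was mixed with 2 mL n-octanol. Each phase was γ-counted, P was taken as the octanol/buffer activity ratio, and log P was reported.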

[2] = Biodistribution in tumor of C57BL/6 mouse bearing mouse B16-F0 cells at 0.74 to 0.92 MBq, iv after 72 hrs; format: ADME, organism-based, Neoplasm; details: in vivo
Outline: (§1)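 [¹²⁵I]-labelled compound given iv by tail vein (0.1 µmol per mouse) to male C57BL6 mice bearing s.c. B16-F0 flank tumours (5 × 10⁵ cells in PBS). Two mice per time point were killed by CO₂, frozen in liquid nitrogen and cut into 40 µm cryosections, eight slices per mouse. Slice radioactivity was read on a multiwire proportional counter, converted to kBq/g and reported as %ID/g.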

[3] = Ratio of drug level in tumor to liver of C57BL/6 mouse bearing mouse B16-F0 cells at 0.74 to 0.92 MBq, iv after 3 hrs; format: ADME, organism-based; details: in vivo
Outline: (§2)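 Tumour and organ radioactive concentrations came from whole-body cryosection counting (40 µm slices, eight per mouse, two mice per time) after tail-vein injection of the [¹²⁵I]-labelled compound (0.1 µmol) into male C57BL6 mice bearing s.c. B16-F0 melanoma. Each value is the ratio of the tumour concentration to the organ concentration.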

[4] = Ratio of drug level in tumor to liver of C57BL/6 mouse bearing mouse B16-F0 cells at 0.74 to 0.92 MBq, iv after 6 hrs; format: ADME, organism-based; details: in vivo; outline: as §2
[5] = Ratio of drug level in tumor to liver of C57BL/6 mouse bearing mouse B16-F0 cells at 0.74 to 0.92 MBq, iv after 72 hrs; format: ADME, organism-based; details: in vivo; outline: as §2
[6] = Ratio of drug level in tumor to lung of C57BL/6 mouse bearing mouse B16-F0 cells at 0.74 to 0.92 MBq, iv after 3 hrs; format: ADME, organism-based; details: in vivo; outline: as §2
[7] = Ratio of drug level in tumor to lung of C57BL/6 mouse bearing mouse B16-F0 cells at 0.74 to 0.92 MBq, iv after 6 hrs; format: ADME, organism-based; details: in vivo; outline: as §2
[8] = Ratio of drug level in tumor to lung of C57BL/6 mouse bearing mouse B16-F0 cells at 0.74 to 0.92 MBq, iv after 24 hrs; format: ADME, organism-based; details: in vivo; outline: as §2
[9] = Ratio of drug level in tumor to brain of C57BL/6 mouse bearing mouse B16-F0 cells at 0.74 to 0.92 MBq, iv after 6 hrs; format: ADME, organism-based; details: in vivo; outline: as §2
[10] = test system: Brain; assay: Biodistribution in brain of C57BL/6 mouse bearing mouse B16-F0 cells at 0.74 to 0.92 MBq, iv after 3 hrs; format: ADME, organism-based; details: in vivo
Outline: (§3)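 Male C57BL6 mice with s.c. left-flank B16-F0 melanoma (5 × 10⁵ cells in PBS). Two mice per time point frozen in liquid nitrogen after CO₂ sacrifice. Eight 40 µm whole-body cryosections per mouse read by multiwire proportional counter. cpm/mm² converted to kBq/g and expressed as %ID/g.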

[11] = test system: Brain; assay: Biodistribution in brain of C57BL/6 mouse bearing mouse B16-F0 cells at 0.74 to 0.92 MBq, iv after 6 hrs; format: ADME, organism-based; details: in vivo; outline: as §3
[12] = Biodistribution in intestinal content of C57BL/6 mouse bearing mouse B16-F0 cells at 0.74 to 0.92 MBq, iv after 6 hrs; format: ADME, organism-based; details: in vivo; outline: as §3
[13] = Biodistribution in Stomach content of C57BL/6 mouse bearing mouse B16-F0 cells at 0.74 to 0.92 MBq, iv after 1 hr; format: ADME, organism-based; details: in vivo; outline: as §3
[14] = Biodistribution in Stomach content of C57BL/6 mouse bearing mouse B16-F0 cells at 0.74 to 0.92 MBq, iv after 24 hrs; format: ADME, organism-based; details: in vivo; outline: as §3
[15] = Biodistribution in Stomach content of C57BL/6 mouse bearing mouse B16-F0 cells at 0.74 to 0.92 MBq, iv after 72 hrs; format: ADME, organism-based; details: in vivo; outline: as §3
[16] = test system: Liver; assay: Biodistribution in liver of C57BL/6 mouse bearing mouse B16-F0 cells at 0.74 to 0.92 MBq, iv after 3 hrs; format: ADME, organism-based; details: in vivo; outline: as §3
[17] = test system: Liver; assay: Biodistribution in liver of C57BL/6 mouse bearing mouse B16-F0 cells at 0.74 to 0.92 MBq, iv after 72 hrs; format: ADME, organism-based; details: in vivo; outline: as §3
[18] = test system: Muscle tissue; assay: Biodistribution in muscle of C57BL/6 mouse bearing mouse B16-F0 cells at 0.74 to 0.92 MBq, iv after 1 hr; format: ADME, organism-based; details: in vivo; outline: as §3
[19] = test system: Muscle tissue; assay: Biodistribution in muscle of C57BL/6 mouse bearing mouse B16-F0 cells at 0.74 to 0.92 MBq, iv after 6 hrs; format: ADME, organism-based; details: in vivo; outline: as §3
[20] = test system: Pancreas; assay: Biodistribution in pancreas of C57BL/6 mouse bearing mouse B16-F0 cells at 0.74 to 0.92 MBq, iv after 3 hrs; format: ADME, organism-based; details: in vivo; outline: as §3
[21] = test system: Pancreas; assay: Biodistribution in pancreas of C57BL/6 mouse bearing mouse B16-F0 cells at 0.74 to 0.92 MBq, iv after 6 hrs; format: ADME, organism-based; details: in vivo; outline: as §3
[22] = test system: Lung; assay: Biodistribution in lung of C57BL/6 mouse bearing mouse B16-F0 cells at 0.74 to 0.92 MBq, iv after 1 hr; format: ADME, organism-based; details: in vivo; outline: as §3
[23] = test system: Lung; assay: Biodistribution in lung of C57BL/6 mouse bearing mouse B16-F0 cells at 0.74 to 0.92 MBq, iv after 6 hrs; format: ADME, organism-based; details: in vivo; outline: as §3
[24] = test system: Lung; assay: Biodistribution in lung of C57BL/6 mouse bearing mouse B16-F0 cells at 0.74 to 0.92 MBq, iv after 24 hrs; format: ADME, organism-based; details: in vivo; outline: as §3
[25] = test system: Spleen; assay: Biodistribution in spleen of C57BL/6 mouse bearing mouse B16-F0 cells at 0.74 to 0.92 MBq, iv after 24 hrs; format: ADME, organism-based; details: in vivo; outline: as §1
[26] = test system: Spleen; assay: Biodistribution in spleen of C57BL/6 mouse bearing mouse B16-F0 cells at 0.74 to 0.92 MBq, iv after 72 hrs; format: ADME, organism-based; details: in vivo; outline: as §1
[27] = test system: Kidney; assay: Biodistribution in kidney of C57BL/6 mouse bearing mouse B16-F0 cells at 0.74 to 0.92 MBq, iv after 3 hrs; format: ADME, organism-based; details: in vivo; outline: as §3
[28] = test system: Kidney; assay: Biodistribution in kidney of C57BL/6 mouse bearing mouse B16-F0 cells at 0.74 to 0.92 MBq, iv after 24 hrs; format: ADME, organism-based; details: in vivo; outline: as §3
[29] = test system: Blood; assay: Biodistribution in blood of C57BL/6 mouse bearing mouse B16-F0 cells at 0.74 to 0.92 MBq, iv after 3 hrs; format: ADME, organism-based; details: in vivo; outline: as §3
[30] = Biodistribution in uvea of C57BL/6 mouse bearing mouse B16-F0 cells at 0.74 to 0.92 MBq, iv after 6 hrs; format: ADME, organism-based, Uveal tract; details: in vivo; outline: as §1
[31] = Biodistribution in uvea of C57BL/6 mouse bearing mouse B16-F0 cells at 0.74 to 0.92 MBq, iv after 24 hrs; format: ADME, organism-based, Uveal tract; details: in vivo; outline: as §1
[32] = test system: Thyroid gland; assay: Biodistribution in thyroid of C57BL/6 mouse bearing mouse B16-F0 cells at 0.74 to 0.92 MBq, iv after 24 hrs; format: ADME, organism-based; details: in vivo; outline: as §1
[33] = test system: Thyroid gland; assay: Biodistribution in thyroid of C57BL/6 mouse bearing mouse B16-F0 cells at 0.74 to 0.92 MBq, iv after 72 hrs; format: ADME, organism-based; details: in vivo; outline: as §1

Row | SMILES | logD [1] | Drug uptake [2] | Ratio [3] | Ratio [4] | Ratio [6] | Ratio [7] | Ratio [8] | Ratio [9] | Drug uptake [11] | Drug uptake [12] | Drug uptake [13] | Drug uptake [14] | Drug uptake [16] | Drug uptake [18] | Drug uptake [19] | Drug uptake [20] | Drug uptake [22] | Drug uptake [23] | Drug uptake [24] | Drug uptake [25] | further results
1 | CCN(CC)CCNC(=O)c1cc2cc([125I])ccc2[nH]1.Cl | 1.69 | 0.8 % ID/g | 1.96 | 2.71 | 2.95 | 5.79 | 22.05 | 5.38 | 0.74 % ID/g | 79.85 % ID/g | 35.41 % ID/g | 2.1 % ID/g | 5.21 % ID/g | 1.5 % ID/g | 0.31 % ID/g | 2.48 % ID/g | 14.41 % ID/g | 1.7 % ID/g | 0.37 % ID/g | 1.22 % ID/g | Ratio [5]: 1.38; Drug uptake [10]: 1.73 % ID/g; Drug uptake [15]: 0.04 % ID/g; Drug uptake [17]: 0.61 % ID/g; Drug uptake [21]: 1.46 % ID/g; Drug uptake [26]: 10.87 % ID/g; Drug uptake [27]: 4.19 % ID/g; Drug uptake [28]: 0.83 % ID/g; Drug uptake [29]: 0.79 % ID/g; Drug uptake [30]: 13.2 % ID/g; Drug uptake [31]: 8.81 % ID/g
2 | CCN(CC)CCNC(=O)c1c[nH]c2ccc([125I])cc2c1=O.Cl.Cl | 1.3 | 2.4 % ID/g | 2.2 | 18.16 | 4.6 | 38.73 | 68.5 | 72.6 | 0.08 % ID/g | 61.06 % ID/g | 12.74 % ID/g | 0.13 % ID/g | 1.84 % ID/g | 0.92 % ID/g | 0.01 % ID/g | 0.96 % ID/g | 2.06 % ID/g | 0.15 % ID/g | 0.04 % ID/g | 0.15 % ID/g | Drug uptake [21]: 1.08 % ID/g; Drug uptake [27]: 0.8 % ID/g; Drug uptake [28]: 0.03 % ID/g; Drug uptake [29]: 0.23 % ID/g; Drug uptake [32]: 5.09 % ID/g; Drug uptake [33]: 9.83 % ID/g; Drug uptake [30]: 5.18 % ID/g; Drug uptake [31]: 3.5 % ID/g
3 | CCN(CC)CCNC(=O)c1ccc2cc([125I])ccc2n1.Cl.Cl | 1.87 | 5.9 % ID/g | 2.85 | 2.42 | 4.54 | 3.23 | 22.89 | 46.51 | 0.37 % ID/g | 23.36 % ID/g | 48.03 % ID/g | 2.33 % ID/g | 8.89 % ID/g | 1.79 % ID/g | 0.95 % ID/g | 6.17 % ID/g | 9.41 % ID/g | 5.32 % ID/g | 0.53 % ID/g | 2.66 % ID/g | Ratio [5]: 7.26; Drug uptake [10]: 0.83 % ID/g; Drug uptake [17]: 1.23 % ID/g; Drug uptake [26]: 1.85 % ID/g; Drug uptake [27]: 12.59 % ID/g; Drug uptake [28]: 0.34 % ID/g; Drug uptake [29]: 5.57 % ID/g; Drug uptake [30]: 36.62 % ID/g; Drug uptake [31]: 22.27 % ID/g
